This is an account of results in ChEMBL document CHEMBL1147925, “First pharmacophore-based identification of androgen receptor down-regulating agents: discovery of potent anti-prostate cancer agents” (Bioorg Med Chem, 2007).

In assay [1] the test system is LNCaP. As to the kind of experiment: Decrease in androgen receptor protein expression in LNCaP cells by Western blotting. The format is functional, cell-based. Particulars: Homo sapiens. The method, boiled down: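 Whole-cell lysates were made in 0.1M Tris/0.5% Triton X-100 with protease inhibitor, and protein was measured by Bradford. Samples were run on 10% SDS-PAGE and immunoblotted with anti-AR monoclonal AR441 (1:500), HRP secondary and ECL. Signal was normalized to β-actin, and EC50 was taken from dose-response curves.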

Assay [2] deals with LNCaP. As to the kind of experiment: Growth inhibition of human LNCaP cells after 5 days by MTT colorimetric assay. The conditions noted are these: 120 h. For orientation: Tetrazolium assays rely on reduction of a dye to a coloured formazan, in cell work by metabolically active cells.

SMILES strings stand for the structures. Some results are limits rather than exact numbers.

`O=c1cc(CO)oc(C(Nc2ccccc2)c2ccccc2)c1O` (centres undefined) had an EC50 in assay [1] of 212 µM. Also, in assay [2], the IC50 stood at 20.9 µM.
The compound `CCOC(=O)c1ccccc1OC(=O)Oc1ccccc1C(=O)OCC` showed an EC50 in assay [1] of 65.5 µM. Further, in assay [2], the IC50 is 4.5 µM.
In the case of `Cc1ccc(S(=O)(=O)Nc2ccc(C)cc2[N+](=O)[O-])cc1`, the midpoint of the response in assay [1], the EC50, lay at 76 µM. In assay [2], this compound showed an IC50 of 39.8 µM.
`CSc1ccc(OS(=O)(=O)c2cccc3nsnc23)cc1` displayed an EC50 in assay [1] of 17.5 µM. This compound also showed an IC50 in assay [2] greater than 50 µM.
The compound `CCN(CCO)C(C(=O)c1ccc(Cl)cc1)c1ccc(Cl)cc1` (centres undefined) had an EC50 in assay [1] of 39.5 µM. This compound also came in with an IC50 in assay [2] of 8.31 µM.
As for `O=C(CNCCCc1ccccc1)c1ccc(O)c(O)c1`, a half-maximal response in assay [1] (EC50) required 43.5 µM. In assay [2], this compound came in with an IC50 of 26.9 µM.
In assay [1], `COc1cc(/C=C/C(=O)CC(=O)/C=C/c2ccc(O)c(OC)c2)ccc1O` [CURCUMIN] gave an EC50 of 35 µM.
Turning to `O=C(O)c1ccccc1Nc1cccc(C(F)(F)F)c1` [FLUFENAMIC ACID], a half-maximal effect in assay [1] (EC50) was put at 200 µM.

A word on the EC50: it is the midpoint of the concentration-response curve. Low values mean greater potency, high ones weaker potency. In general, IC50 refers to the midpoint of a concentration-inhibition curve.
